Test results: ChEMBL document CHEMBL5331087, “Targeted AURKA degradation: Towards new therapeutic agents for neuroblastoma” (Eur J Med Chem, 2023)
Calls of active or inactive are those of the source. The rule behind the calls is not given here.

Legend:
[1] = Growth inhibition of patient derived 000GKX Neuroblastoma organoid assessed as reduction in viability […] by CellTiter Glo 3D assay; format: functional, tissue-based, Homo sapiens
In short: (§1)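 Patient-derived organoids were dissociated to single cells with Accutase and seeded in NB organoid medium at 5000 (000GKX), 20000 (NB059), 5000 (NB067) or 3000 (NB139) cells/well. Compound was added after 24 h over a concentration range in triplicate, with DMSO matched. Incubation was 120 h at 37 °C and 5% CO2. Viability was read by CellTiter-Glo 3D, and absolute IC50 derived (n = 1).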

[2] = target: T1, Protein cereblon/Aurora kinase A (Homo sapiens) (UniProt O14965+Q96SW2); test: PROTAC activity at AURKA/CRBN in human NGP cells assessed as reduction in AURKA level at 500 nM measured for 48 hrs by Western blot analysis; format: cell-based; set-up: scale not given: the % may be the effect or the level left
T1 sequence (O14965 whole entry, looked up): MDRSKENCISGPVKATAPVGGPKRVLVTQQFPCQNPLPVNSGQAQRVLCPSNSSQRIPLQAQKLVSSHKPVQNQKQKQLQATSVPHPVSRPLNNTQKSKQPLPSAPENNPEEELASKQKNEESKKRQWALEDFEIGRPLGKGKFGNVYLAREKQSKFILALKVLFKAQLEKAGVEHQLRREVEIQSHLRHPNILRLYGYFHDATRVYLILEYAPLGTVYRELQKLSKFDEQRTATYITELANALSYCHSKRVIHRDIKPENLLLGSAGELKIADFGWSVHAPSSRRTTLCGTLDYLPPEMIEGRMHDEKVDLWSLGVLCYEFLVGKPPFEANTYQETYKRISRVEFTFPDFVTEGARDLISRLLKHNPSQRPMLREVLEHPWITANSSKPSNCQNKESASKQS
T1 sequence (Q96SW2 whole entry, looked up): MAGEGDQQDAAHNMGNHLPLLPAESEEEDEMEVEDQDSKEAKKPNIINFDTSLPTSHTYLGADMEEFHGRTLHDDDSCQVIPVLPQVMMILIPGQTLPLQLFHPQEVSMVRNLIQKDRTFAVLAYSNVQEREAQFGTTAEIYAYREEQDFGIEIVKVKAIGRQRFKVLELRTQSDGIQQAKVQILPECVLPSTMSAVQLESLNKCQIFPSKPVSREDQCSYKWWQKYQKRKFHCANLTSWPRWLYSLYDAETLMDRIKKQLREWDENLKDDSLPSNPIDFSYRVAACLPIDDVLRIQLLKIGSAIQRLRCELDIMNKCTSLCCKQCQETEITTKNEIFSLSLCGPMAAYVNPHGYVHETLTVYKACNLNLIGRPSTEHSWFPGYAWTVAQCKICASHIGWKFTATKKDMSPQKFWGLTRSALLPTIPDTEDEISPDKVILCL
In short: (§2)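 NGP cells were treated with 500 nM compound and harvested at 0, 1, 3, 6, 24, 48 and 72 h. RIPA lysates (35 µg) were run on 10% SDS-PAGE and blotted to nitrocellulose. AURKA and MYCN were probed with vinculin as loading control and quantified by densitometry. Values are percent remaining relative to the DMSO control at each timepoint (n = 3).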

[3] = Growth inhibition of patient derived NB059 Neuroblastoma organoid assessed as reduction in viability incubated for […] by CellTiter Glo 3D assay relative to control; format: functional; conditions: Homo sapiens
SK-N-AS = test: Antiproliferative activity against human SK-N-AS cells assessed as reduction in cell viability incubated for 48 hrs relative to control; format: functional
In short: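 Cells grown in RPMI 1640 with 10% fetal calf serum, 2 mM L-glutamine and penicillin/streptomycin at 37 °C, 5% CO2. Seeded at 4500 (IMR-32) or 2100 (SK-N-AS) cells/well in 384-well plates and left to adhere overnight. Concentration range dispensed in triplicate. Confluence tracked by IncuCyte live-cell imaging, and 48h values normalized to DMSO. Absolute IC50 taken from a four-parameter variable-slope fit (n = 4).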

[4] = target: T2, N-myc proto-oncogene protein (Homo sapiens) (UniProt P04198); test: Induction of MYCN degradation in human NGP cells at 500 nM by Western blot analysis; format: cell-based; conditions: time <= 72.0 hrs; in short: as §2
T2 sequence (whole entry): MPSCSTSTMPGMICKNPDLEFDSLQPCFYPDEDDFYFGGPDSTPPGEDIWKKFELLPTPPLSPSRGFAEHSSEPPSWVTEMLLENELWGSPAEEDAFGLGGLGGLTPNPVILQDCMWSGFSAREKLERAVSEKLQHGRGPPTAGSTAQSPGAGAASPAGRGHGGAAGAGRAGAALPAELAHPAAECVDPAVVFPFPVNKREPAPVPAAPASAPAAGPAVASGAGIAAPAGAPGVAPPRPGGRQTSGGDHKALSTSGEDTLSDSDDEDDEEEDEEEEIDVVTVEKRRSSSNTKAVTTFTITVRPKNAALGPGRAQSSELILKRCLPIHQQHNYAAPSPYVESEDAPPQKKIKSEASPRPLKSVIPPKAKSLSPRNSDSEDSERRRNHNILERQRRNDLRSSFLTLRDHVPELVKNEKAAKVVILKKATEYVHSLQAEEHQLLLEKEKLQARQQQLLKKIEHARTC

[5] = target: T2, N-myc proto-oncogene protein (Homo sapiens); test: Induction of MYCN degradation in human NGP cells incubated for 24 hrs by immunoblotting analysis; format: cell-based; conditions: dose 10-1000 nM
[6] = target: T1, Protein cereblon/Aurora kinase A (Homo sapiens); test: PROTAC activity at AURKA/CRBN in human NGP cells assessed as AURKA degradation at 10 to 1000 nM measured for 24 hrs by immunoblotting analysis; format: cell-based; conditions: dose 10-1000 nM
In short: (§3)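 NGP cells were seeded at about 2×10^6 per flask, adhered for 48 h, and were then treated for 24 h with DMSO matched. Lysis was in RIPA with protease/phosphatase inhibitors. AURKA was quantified by capillary Simple Western with peak areas normalised to vinculin. Fold change is relative to DMSO (mean ± SD, n = 3).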

[7] = target: T1, Protein cereblon/Aurora kinase A (Homo sapiens); test: PROTAC activity at AURKA/CRBN in human NGP cells assessed as AURKA degradation at 100 nM measured for 3 hrs by shotgun proteome profiling relative to control
[8] = Antiproliferative activity against human N206 cells assessed as reduction in cell viability incubated for 48 hrs relative to control; format: functional
IMR-32 = test: Antiproliferative activity against human IMR-32 cells assessed as reduction in cell viability incubated for 48 hrs; format: functional, cell-based; conditions: IMR-32, 48 h
In short: (§4)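 Cells were grown in RPMI 1640 with 10% FCS and 2 mM L-glutamine. Seeding was 4500 cells/well for NGP, IMR-32 and N206, and 2100 cells/well for SK-N-AS, with adherence overnight. Compound was dispensed over a concentration range in triplicate. Confluence was imaged live for 48 h and normalised to the DMSO control. Absolute IC50 came from a four-parameter variable-slope fit (n = 4).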

[9] = Growth inhibition of patient derived NB139 Neuroblastoma organoid assessed as reduction in viability incubated for […] by CellTiter Glo 3D assay relative to control; format: functional; conditions: Homo sapiens
[10] = Antiproliferative activity against human NGP cells assessed as reduction in cell viability incubated for 48 hrs; format: functional, cell-based; in short: as §4
[11] = Growth inhibition of patient derived 000GKX Neuroblastoma organoid assessed as reduction in viability incubated for […] by CellTiter Glo 3D assay relative to control; format: functional; conditions: Homo sapiens
[12] = target: T1, Protein cereblon/Aurora kinase A (Homo sapiens); test: PROTAC activity at AURKA/CRBN in human NGP cells assessed as increase in H2AX phosphorylation at 10 to 1000 nM measured for 24 hrs by immunoblotting analysis; format: cell-based; conditions: dose 10-1000 nM
[13] = Growth inhibition of patient derived NB067 Neuroblastoma organoid assessed as reduction in viability […] by CellTiter Glo 3D assay; format: functional, tissue-based; conditions: Homo sapiens; in short: as §1
[14] = target: T1, Protein cereblon/Aurora kinase A (Homo sapiens); test: PROTAC activity at AURKA/CRBN in human NGP cells assessed as AURKA degradation measured for 24 hrs by Western blot analysis; format: cell-based; conditions: dose 10-1000 nM
NGP [15] = test: Induction of apoptosis in human NGP cells assessed as increase in caspase3/7 level at 1000 nM incubated for 24 hrs; format: functional, cell-based
In short: (§5)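 NGP cells were seeded at 25,000 cells/well and allowed to adhere overnight. Compound was dispensed in triplicate with DMSO matched. At 24 h, cell-occupied area was imaged live, then a Caspase-Glo 3/7 assay was run using 50 µL reagent per well. Signal is expressed per cell-occupied area.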

[16] = target: T1, Protein cereblon/Aurora kinase A (Homo sapiens); test: PROTAC activity at AURKA/CRBN in human NGP cells assessed as AURKA degradation at 0.1 to 1000 nM measured for 24 hrs by Western blot analysis relative to control; format: cell-based; conditions: dose 0.1-1000 nM; in short: as §3
[17] = Growth inhibition of patient derived NB139 Neuroblastoma organoid assessed as reduction in viability […] by CellTiter Glo 3D assay; format: functional, tissue-based; conditions: Homo sapiens; in short: as §1
[18] = target: T1, Protein cereblon/Aurora kinase A (Homo sapiens); test: PROTAC activity at AURKA/CRBN in human NGP cells assessed as reduction in AURKA level at 500 nM measured for 1 hr by Western blot analysis; format: cell-based; set-up: scale not given: the % may be the effect or the level left; in short: as §2
NGP [19] = test: Induction of apoptosis in human NGP cells assessed as increase in caspase3/7 level at 10 nM incubated for 24 hrs; format: functional, cell-based; in short: as §5
[20] = Antiproliferative activity against human NGP cells assessed as reduction in cell viability incubated for 48 hrs relative to control; format: functional

Activity [2]: 100% | Activity [4]: Dose-Dependent Effect | Activity [5]: Dose-Dependent Effect | Activity [6]: Active | Activity [7]: Active | Activity [12]: Active | Activity [14]: Active | Emax [16]: 89% | Activity [18]: 7%
Compound: O=C1CCC(N2C(=O)c3cccc(OCCOCCOCCOCCNC(=O)[C@]4(Cc5cccc(Nc6nccs6)n5)CC[C@@H](Oc5cccc(Cl)c5F)CC4)c3C2=O)C(=O)N1 (some centres not stated)
IC50 [1]: Not Active | Emax [3]: 80.2% | Emax (SK-N-AS): 45% | Emax [8]: 53.5% | IC50 (IMR-32): 21.5 nM | Emax [9]: 37.8% | IC50 [10]: 31.9 nM | Emax [11]: 38.2% | IC50 [13]: 26.4 nM | Activity (NGP [15]): Active | IC50 [17]: 131 nM | Activity (NGP [19]): Active | Emax [20]: 27.8%
